Reference: ChEMBL document CHEMBL1806386, “Antiproliferative activity of aroylacrylic acids. Structure-activity study based on molecular interaction fields” (Eur J Med Chem, 2011)

Columns and labels:
[1] = test system: K562; experiment: Antiproliferative activity against human K562 cells assessed as inhibition of cell survival after 72 hrs by MTT method; type: functional, cell-based; details: K562, 72 h
Outline: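 K562 grown in suspension at 3000 cells/well in RPMI-1640 with 10% FBS, 3 mmol/L L-glutamine, 25 mM Hepes, pH 7.2. Five concentrations added 2 h after seeding from 10 mM DMSO stocks, in triplicate. MTT read 72 h later, SDS solubilization, A570. IC50 taken from blank-subtracted survival relative to control, mean of three experiments.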

[2] = Antiproliferative activity against human LS 174T cells assessed as inhibition of cell survival after 72 hrs by MTT method; type: functional, cell-based; details: LS174T
Outline: (§1)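 HeLa (2000 cells/well) or LS174 (5000 cells/well) seeded in RPMI-1640 with 10% FBS, 3 mmol/L L-glutamine, 25 mM Hepes, pH 7.2; five concentrations added after 20 h from 10 mM DMSO stocks, each in triplicate. MTT 72 h after dosing, 4 h at 37 °C, SDS solubilization, A570 next day. Blank-subtracted survival vs control; IC50 is the mean of three experiments.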

[3] = test system: HeLa; experiment: Antiproliferative activity against human HeLa cells assessed as inhibition of cell survival after 72 hrs by MTT method; type: functional, cell-based; outline: as §1
[4] = test system: HeLa; experiment: Cell cycle arrest in human HeLa cells assessed as accumulation at G2/M phase at 2 times IC50 after 24 hrs using propidium iodide staining by flow cytometry (reference value: 25.97%); type: functional
Outline: (§2)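 HeLa cells, 5×10⁵ per aliquot, treated at two times the 72 h IC50 for 24, 48 or 72 h alongside untreated controls. Fixed in 70% ethanol on ice for one week, given RNase A at 37 °C for 30 min, then PI for at least 30 min. Flow cytometry with 488 nm excitation, FL2 at 585/42 nm, doublets excluded, 20,000 events per sample.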

[5] = test system: HeLa; experiment: Cell cycle arrest in human HeLa cells assessed as accumulation at sub-G1 phase at 2 times IC50 after 48 hrs using propidium iodide staining by flow cytometry (reference value: 6.87%); type: functional; outline: as §2
[6] = test system: HeLa; experiment: Cell cycle arrest in human HeLa cells assessed as accumulation at G2/M phase cell at 2 times IC50 at 2 times IC50 after 48 hrs using propidium iodide staining by flow cytometry (reference value: 22.05%); type: functional; outline: as §2
[7] = test system: HeLa; experiment: Cell cycle arrest in human HeLa cells assessed as accumulation at G1 phase at 2 times IC50 after 24 hrs using propidium iodide staining by flow cytometry (reference value: 46.78%); type: functional; outline: as §2
[8] = test system: HeLa; experiment: Cell cycle arrest in human HeLa cells assessed as accumulation at G1 phase at 2 times IC50 after 72 hrs using propidium iodide staining by flow cytometry (reference value: 49.90%); type: functional; outline: as §2
[9] = test system: HeLa; experiment: Cell cycle arrest in human HeLa cells assessed as accumulation at G1 phase at 2 times IC50 after 48 hrs using propidium iodide staining by flow cytometry (reference value: 51.32%); type: functional; outline: as §2
[10] = test system: HeLa; experiment: Cell cycle arrest in human HeLa cells assessed as accumulation at S phase at 2 times IC50 after 24 hrs using propidium iodide staining by flow cytometry (reference value: 24.47%); type: functional; outline: as §2
[11] = test system: HeLa; experiment: Cell cycle arrest in human HeLa cells assessed as accumulation at sub-G1 phase at 2 times IC50 after 24 hrs using propidium iodide staining by flow cytometry (reference value: 3.34%); type: functional; outline: as §2
[12] = test system: HeLa; experiment: Cell cycle arrest in human HeLa cells assessed as accumulation at G2/M phase cell at 2 times IC50 after 72 hrs using propidium iodide staining by flow cytometry (reference value: 17.57%); type: functional; outline: as §2
[13] = test system: HeLa; experiment: Cell cycle arrest in human HeLa cells assessed as accumulation at sub-G1 phase at 2 times IC50 after 72 hrs using propidium iodide staining by flow cytometry (reference value: 9.85%); type: functional; outline: as §2
[14] = test system: HeLa; experiment: Cell cycle arrest in human HeLa cells assessed as accumulation at S phase at 2 times IC50 after 72 hrs using propidium iodide staining by flow cytometry (reference value: 22.53%); type: functional; outline: as §2
[15] = test system: HeLa; experiment: Cell cycle arrest in human HeLa cells assessed as accumulation at S phase at 2 times IC50 after 48 hrs using propidium iodide staining by flow cytometry (reference value: 20.14%); type: functional; outline: as §2

Row | Compound | IC50 [1] | IC50 [2] | IC50 [3] | other results
1 | O=C(O)/C=C/C(=O)c1ccccc1 | 30.2 µM | 45.5 µM | 30.6 µM | –
2 | Cc1ccc(C)c(C(=O)/C=C/C(=O)O)c1 | 5.9 µM | 22 µM | 7.86 µM | –
3 | Cc1ccc(C(=O)/C=C/C(=O)O)c(C)c1 | 5.35 µM | 7.08 µM | 6.06 µM | –
4 | COc1ccc(C(=O)/C=C/C(=O)O)cc1 | 12.3 µM | 34.7 µM | 27.4 µM | –
5 | CC(C)c1ccc(C(C)C)c(C(=O)/C=C/C(=O)O)c1 | 3.28 µM | 6.23 µM | 4.75 µM | –
6 | CC(C)c1cc(C(C)C)c(C(=O)/C=C/C(=O)O)c(C(C)C)c1 | 4.67 µM | 8.28 µM | 6.1 µM | –
7 | CCCCc1ccc(C(=O)/C=C/C(=O)O)cc1 | 4.95 µM | 6.74 µM | 4.78 µM | –
8 | CC(C)c1ccc(C(=O)/C=C/C(=O)O)c(C(C)C)c1 | 4.68 µM | 5.36 µM | 4.06 µM | –
9 | O=C(O)/C=C/C(=O)c1ccc(Cl)cc1Cl | 58.5 µM | > 100 µM | 62.9 µM | –
10 | COc1ccc(C(=O)/C=C/C(=O)O)c(OC)c1OC | > 100 µM | > 100 µM | 96.2 µM | –
11 | CCc1ccc(C(C)C)cc1C(=O)/C=C/C(=O)O | 1.36 µM | 5.94 µM | 4.89 µM | –
12 | O=C(O)/C=C/C(=O)c1ccc(Cl)c(Cl)c1 | 23.2 µM | 32.3 µM | 28.3 µM | –
13 | CC(C)c1ccc(C(=O)/C=C/C(=O)O)cc1 | 5.56 µM | 25.7 µM | 4.9 µM | –
14 | Cc1cc(C2CCCCC2)c(C)cc1C(=O)/C=C/C(=O)O | 4.24 µM | 6.64 µM | 2.38 µM | –
15 | CCc1ccc(C(=O)/C=C/C(=O)O)cc1 | 5.53 µM | 21 µM | 27.8 µM | –
16 | CC(C)(C)c1ccc(C(=O)/C=C/C(=O)O)cc1 | 4.33 µM | 8.74 µM | 5.1 µM | –
17 | O=C(O)/C=C/C(=O)c1ccc(Cl)cc1 | 21.7 µM | 28.7 µM | 25.4 µM | –
18 | Cc1ccc(C(=O)/C=C/C(=O)O)cc1 | 9.17 µM | 28.4 µM | 7.62 µM | –
19 | Cc1ccc(C(=O)/C=C/C(=O)O)cc1C | 5.62 µM | 12.1 µM | 7.28 µM | –
20 | O=C(O)/C=C/C(=O)c1cc(C2CCCCC2)ccc1C1CCCCC1 | 3.32 µM | 4.28 µM | 1.26 µM | Activity [4]: 15.36%; Activity [5]: 15.79%; Activity [6]: 16.73%; Activity [7]: 39.98%; Activity [8]: 38.3%; Activity [9]: 36.94%; Activity [10]: 32.67%; Activity [11]: 12.64%; Activity [12]: 16.57%; Activity [13]: 21.71%; Activity [14]: 24.2%; Activity [15]: 31.66%
21 | CCc1c(C(=O)/C=C/C(=O)O)cc(C(C)C)cc1C(C)C | 5.1 µM | 12.3 µM | 7.61 µM | –
22 | CCc1cc(CC)c(C(=O)/C=C/C(=O)O)c(CC)c1 | 4.01 µM | 7.28 µM | 6.53 µM | –
23 | Cc1ccc(C(=O)/C=C/C(=O)O)c(Cl)c1 | 14.6 µM | 27.7 µM | 7.6 µM | –
24 | O=C(O)/C=C/C(=O)c1ccc(F)cc1 | 16.9 µM | 33.8 µM | 28.4 µM | –
25 | O=C(O)/C=C/C(=O)c1ccc2c(c1)CCCC2 | 5.6 µM | 17.6 µM | 7.01 µM | –
26 | CCCCCCCCCCCCc1ccc(C(=O)/C=C/C(=O)O)cc1 | 4.01 µM | 7.85 µM | 5.82 µM | –
27 | O=C(O)/C=C/C(=O)c1ccc(Br)cc1 | 11.2 µM | 27.1 µM | 18.7 µM | –
